From ChEMBL document CHEMBL5385902, “Synthesis of urea and thiourea derivatives of C20-epi-aminosalinomycin and their activity against Trypanosoma brucei” (Eur J Med Chem, 2023)
Values after ≈ are worked out from the molar mass of the structure shown. Active and inactive are the calls of the source. No cut-off for these calls is given here.

Tests used:
Trypanosoma brucei [1] = experiment: Trypanocidal activity against bloodstream form of Trypanosoma brucei 427-221a assessed as inhibition of parasite growth incubated for 24 hrs and measured at 48 hrs following resazurin challenge by resazurin assay; format: functional; details: time 72 hrs
Outline: (§1)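 Bloodstream-form T. brucei 427-221a (1 × 10^4 mL^-1) or HL-60 cells (5 × 10^4 mL^-1) in Baltz medium with 16.7% heat-inactivated bovine serum, 0.9% DMSO, 10-fold dilutions 100 μM to 100 nM; 37 °C, 5% CO2, 24 h. Resazurin then added, 48 h more; absorbance 570 nm, reference 630 nm. GI50 by linear interpolation; mean and SD of three independent experiments.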

Trypanosoma brucei [2] = experiment: Trypanocidal activity against bloodstream form of Trypanosoma brucei 427-221a assessed as parasite killing incubated for 24 hrs by microscopic analysis; format: functional
Outline: (§2)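 Bloodstream-form T. brucei 427-221a seeded at 1 × 10^4 mL^-1 or HL-60 cells at 5 × 10^4 mL^-1 in Baltz medium with 16.7% heat-inactivated bovine serum, 0.9% DMSO, 10-fold dilutions 100 μM to 100 nM; 37 °C, 5% CO2. MIC, concentration killing all cells, determined microscopically. Possible values 100 μM down to […].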

[3] = Cytotoxicity against human HL-60 cells assessed as inhibition of cell growth incubated for 24 hrs and measured at 48 hrs following resazurin challenge by resazurin assay; format: toxicity, cell-based; outline: as §1
[4] = Cytotoxicity against human HL-60 cells assessed as cell killing incubated for 24 hrs by microscopic analysis; format: toxicity, cell-based; details: read-out: MIC; outline: as §2
[5] = Selectivity index, ratio of GI50 for cytotoxicity against human HL60 cells to GI50 for Trypanocidal activity against bloodstream form of Trypanosoma brucei 427-221a; format: toxicity, cell-based; details: read-out: RatioGI50
Outline: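 Ratio of HL-60 GI50 to T. brucei GI50. Both from the resazurin assay in Baltz medium with 16.7% heat-inactivated bovine serum and 0.9% DMSO, 10-fold dilutions 100 μM to 100 nM, 24 h then 48 h with resazurin. GI50 by linear interpolation, three independent experiments.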

[6] = Selectivity index, ratio of MIC for cytotoxicity against human HL60 cells to MIC for Trypanocidal activity against bloodstream form of Trypanosoma brucei 427-221a; format: toxicity, cell-based; details: read-out: Selectivity Index
Trypanosoma brucei [7] = experiment: Trypanocidal activity against bloodstream form of Trypanosoma brucei 427-221a assessed as increase in cell swelling activity at 100 uM measured every 10 min for 60 mins by light scattering method; format: functional, organism-based
Outline: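 Light-scattering cell-volume assay. 1 × 10^7 bloodstream-form T. brucei 427-221a in 200 μL Baltz medium with 100 μM compound and 0.9% DMSO; controls with DMSO only. Absorbance at 490 nm read every 10 min for 60 min; falling absorbance indicates cell swelling. Rate constant k of the absorbance decrease derived. Means of three independent experiments.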

[8] = Lipophilicity, log P of the compound; format: physicochemical; details: octanol/water

SMILES | GI50 (Trypanosoma brucei [1]) [µM] | MIC (Trypanosoma brucei [2]) [µM] | GI50 at 72 h [3] [µM] | MCC at 24 h [4] [µM] | selectivity ratio [5] | selectivity ratio [6] | Activity (Trypanosoma brucei [7]) | logP [8]
C=CCNC(=O)N[C@H]1C=C[C@]2(O[C@H]([C@@H](CC)C(=O)[C@@H](C)[C@@H](O)[C@H](C)[C@@H]3O[C@@H]([C@@H](CC)C(=O)O)CC[C@@H]3C)[C@@H](C)C[C@H]2C)O[C@@]12CC[C@@](C)([C@H]1CC[C@](O)(CC)[C@H](C)O1)O2 | 3.2 | 10 (≈ 8.33 µg/mL) | 38.3 | 100 | 12 | 10 | – | –
C=CCNC(=S)N[C@H]1C=C[C@]2(O[C@H]([C@@H](CC)C(=O)[C@@H](C)[C@@H](O)[C@H](C)[C@@H]3O[C@@H]([C@@H](CC)C(=O)O)CC[C@@H]3C)[C@@H](C)C[C@H]2C)O[C@@]12CC[C@@](C)([C@H]1CC[C@](O)(CC)[C@H](C)O1)O2 | 0.31 | 1 (≈ 0.849 µg/mL) | 15.1 | 100 | 48.7 | 100 | – | –
CC[C@@H](C(=O)[C@@H](C)[C@@H](O)[C@H](C)[C@@H]1O[C@@H]([C@@H](CC)C(=O)O)CC[C@@H]1C)[C@H]1O[C@]2(C=C[C@H](NC(=O)Nc3cccc4ccccc34)[C@]3(CC[C@@](C)([C@H]4CC[C@](O)(CC)[C@H](C)O4)O3)O2)[C@H](C)C[C@@H]1C | 1.9 | 10 (≈ 9.19 µg/mL) | 13.5 | 100 | 7.1 | 10 | – | –
CC[C@@H](C(=O)[C@@H](C)[C@@H](O)[C@H](C)[C@@H]1O[C@@H]([C@@H](CC)C(=O)O)CC[C@@H]1C)[C@H]1O[C@]2(C=C[C@H](NC(=O)NCc3ccccc3)[C@]3(CC[C@@](C)([C@H]4CC[C@](O)(CC)[C@H](C)O4)O3)O2)[C@H](C)C[C@@H]1C | 1.5 | 10 (≈ 8.83 µg/mL) | 16.7 | 100 | 11.1 | 10 | – | –
CCNC(=O)N[C@H]1C=C[C@]2(O[C@H]([C@@H](CC)C(=O)[C@@H](C)[C@@H](O)[C@H](C)[C@@H]3O[C@@H]([C@@H](CC)C(=O)O)CC[C@@H]3C)[C@@H](C)C[C@H]2C)O[C@@]12CC[C@@](C)([C@H]1CC[C@](O)(CC)[C@H](C)O1)O2 | 3.2 | 10 (≈ 8.21 µg/mL) | 42 | 100 | 13.1 | 10 | – | –
CCCNC(=O)N[C@H]1C=C[C@]2(O[C@H]([C@@H](CC)C(=O)[C@@H](C)[C@@H](O)[C@H](C)[C@@H]3O[C@@H]([C@@H](CC)C(=O)O)CC[C@@H]3C)[C@@H](C)C[C@H]2C)O[C@@]12CC[C@@](C)([C@H]1CC[C@](O)(CC)[C@H](C)O1)O2 | 2.9 | 10 (≈ 8.35 µg/mL) | 36.7 | 100 | 12.7 | 10 | – | –
CCNC(=S)N[C@H]1C=C[C@]2(O[C@H]([C@@H](CC)C(=O)[C@@H](C)[C@@H](O)[C@H](C)[C@@H]3O[C@@H]([C@@H](CC)C(=O)O)CC[C@@H]3C)[C@@H](C)C[C@H]2C)O[C@@]12CC[C@@](C)([C@H]1CC[C@](O)(CC)[C@H](C)O1)O2 | 0.33 | 1 (≈ 0.837 µg/mL) | 18.5 | 100 | 56.1 | 100 | – | –
CC[C@@H](C(=O)[C@@H](C)[C@@H](O)[C@H](C)[C@@H]1O[C@@H]([C@@H](CC)C(=O)O)CC[C@@H]1C)[C@H]1O[C@]2(C=C[C@H](NC(=O)NCCCCl)[C@]3(CC[C@@](C)([C@H]4CC[C@](O)(CC)[C@H](C)O4)O3)O2)[C@H](C)C[C@@H]1C | 2.3 | 10 (≈ 8.7 µg/mL) | 18.1 | 100 | 7.9 | 10 | – | –
CC[C@@H](C(=O)[C@@H](C)[C@@H](O)[C@H](C)[C@@H]1O[C@@H]([C@@H](CC)C(=O)O)CC[C@@H]1C)[C@H]1O[C@]2(C=C[C@@H](O)[C@]3(CC[C@@](C)([C@H]4CC[C@](O)(CC)[C@H](C)O4)O3)O2)[C@H](C)C[C@@H]1C [SALINOMYCIN] | 0.27 | 1 (≈ 0.751 µg/mL) | 20 | 100 | 74.1 | 100 | Active | > 6.2
CC[C@@H](C(=O)[C@@H](C)[C@@H](O)[C@H](C)[C@@H]1O[C@@H]([C@@H](CC)C(=O)O)CC[C@@H]1C)[C@H]1O[C@]2(C=C[C@H](N)[C@]3(CC[C@@](C)([C@H]4CC[C@](O)(CC)[C@H](C)O4)O3)O2)[C@H](C)C[C@@H]1C | 3.3 | 10 (≈ 7.5 µg/mL) | 83.2 | 100 | 25.2 | 10 | inactive | –
CC[C@@H](C(=O)[C@@H](C)[C@@H](O)[C@H](C)[C@@H]1O[C@@H]([C@@H](CC)C(=O)O)CC[C@@H]1C)[C@H]1O[C@]2(C=C[C@H](NC(=S)Nc3ccccc3)[C@]3(CC[C@@](C)([C@H]4CC[C@](O)(CC)[C@H](C)O4)O3)O2)[C@H](C)C[C@@H]1C | 0.22 | 1 (≈ 0.885 µg/mL) | 8.9 | 10 | 40.5 | 10 | Active | –
CC[C@@H](C(=O)[C@@H](C)[C@@H](O)[C@H](C)[C@@H]1O[C@@H]([C@@H](CC)C(=O)O)CC[C@@H]1C)[C@H]1O[C@]2(C=C[C@H](NC(=O)NCCCl)[C@]3(CC[C@@](C)([C@H]4CC[C@](O)(CC)[C@H](C)O4)O3)O2)[C@H](C)C[C@@H]1C | 3.2 | 10 (≈ 8.56 µg/mL) | 38.5 | 100 | 12 | 10 | – | –
CCCCCCCCNC(=O)N[C@H]1C=C[C@]2(O[C@H]([C@@H](CC)C(=O)[C@@H](C)[C@@H](O)[C@H](C)[C@@H]3O[C@@H]([C@@H](CC)C(=O)O)CC[C@@H]3C)[C@@H](C)C[C@H]2C)O[C@@]12CC[C@@](C)([C@H]1CC[C@](O)(CC)[C@H](C)O1)O2 | 0.27 | 1 (≈ 0.905 µg/mL) | 6.3 | 10 | 23.3 | 10 | – | –
Cc1ccc(C(=O)Nc2ccc(S(=O)(=O)O)c3cc(S(=O)(=O)O)cc(S(=O)(=O)O)c23)cc1NC(=O)c1cccc(NC(=O)Nc2cccc(C(=O)Nc3cc(C(=O)Nc4ccc(S(=O)(=O)O)c5cc(S(=O)(=O)O)cc(S(=O)(=O)O)c45)ccc3C)c2)c1 [SURAMIN] | 0.039 | 0.1 (≈ 0.13 µg/mL) | > 100 | > 100 | > 2560 | > 1000 | – | –
CC[n+]1c(-c2ccccc2)c2cc(N)ccc2c2ccc(N)cc21 [HOMIDIUM BROMIDE] | 0.087 | 10 | 6.4 | 10 | 73.6 | 1 | – | –
CC[C@@H](C(=O)[C@@H](C)[C@@H](O)[C@H](C)[C@@H]1O[C@@H]([C@@H](CC)C(=O)O)CC[C@@H]1C)[C@H]1O[C@]2(C=C[C@H](NC(=O)Nc3ccccc3)[C@]3(CC[C@@](C)([C@H]4CC[C@](O)(CC)[C@H](C)O4)O3)O2)[C@H](C)C[C@@H]1C | 2.9 | 10 (≈ 8.69 µg/mL) | 44.9 | 100 | 15.5 | 10 | – | –
CCCCNC(=S)N[C@H]1C=C[C@]2(O[C@H]([C@@H](CC)C(=O)[C@@H](C)[C@@H](O)[C@H](C)[C@@H]3O[C@@H]([C@@H](CC)C(=O)O)CC[C@@H]3C)[C@@H](C)C[C@H]2C)O[C@@]12CC[C@@](C)([C@H]1CC[C@](O)(CC)[C@H](C)O1)O2 | 0.18 | 1 (≈ 0.865 µg/mL) | 8.4 | 10 | 46.7 | 10 | Active | –
CCCCNC(=O)N[C@H]1C=C[C@]2(O[C@H]([C@@H](CC)C(=O)[C@@H](C)[C@@H](O)[C@H](C)[C@@H]3O[C@@H]([C@@H](CC)C(=O)O)CC[C@@H]3C)[C@@H](C)C[C@H]2C)O[C@@]12CC[C@@](C)([C@H]1CC[C@](O)(CC)[C@H](C)O1)O2 | 0.36 | 1 (≈ 0.849 µg/mL) | 19.8 | 100 | 55 | 100 | Active | –
